Assay results published in BindingDB's records for PubMed 32809817 (Griffith University, 2020).

Target: T1, Galectin-8 (Homo sapiens, UniProt O00214)
T1 sequence (O00214 whole entry): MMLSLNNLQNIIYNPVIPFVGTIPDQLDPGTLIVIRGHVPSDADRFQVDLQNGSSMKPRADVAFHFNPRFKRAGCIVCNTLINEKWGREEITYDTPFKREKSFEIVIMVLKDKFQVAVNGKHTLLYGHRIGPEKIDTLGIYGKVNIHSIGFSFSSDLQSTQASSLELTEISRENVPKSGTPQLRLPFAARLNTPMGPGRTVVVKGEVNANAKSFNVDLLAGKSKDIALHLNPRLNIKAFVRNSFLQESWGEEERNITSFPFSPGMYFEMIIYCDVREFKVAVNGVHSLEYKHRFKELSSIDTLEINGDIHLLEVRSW
Assay: Binding affinity to N-terminal domain of human galectin-8 (8-154 residues) by ITC assay
Method in brief: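 Untagged galectin-8N (residues 8-154) was expressed in bacteria (IPTG induction 4 h, room temperature) and purified on lactosyl-Sepharose at 4 °C. Protein and ligand were in 20 mM Tris pH 7.5, 100 mM NaCl, 4 mM BME, 5% DMSO and degassed. Ligand (0.5 or 1 mM) was titrated into 100 µM protein over 20-25 × 2.5 µl injections, 150 s apart, at 298 K. Blank-corrected data were fitted to an independent-site model for Kd.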

OC[C@H]1O[C@@H](O[C@H]2[C@H](O)[C@@H](O)[C@H](O)O[C@@H]2CO)[C@H](O)[C@@H](O)[C@H]1O [Lactose, anhydrous]
Kd: 37.9 µM
